# Assay results taken from ChEMBL document CHEMBL4334439, “Discovery, Optimization, and Target Identification of Novel Potent Broad-Spectrum Antiviral Inhibitors” (J Med Chem, 2019).
# Legend:
# Hepatitis C virus [1] = experiment: Antiviral activity against GFP-fused HCV JFH-1 harboring K78E/E2-G451R/NS3-M260K/NS5A-T462I mutant infected in human Huh7.5.1 cells assessed as reduction in viral infection at 10 uM preincubated for 2 hrs followed by viral infection and measured after 48 hrs by epifluorescence microscopic analysis relative to control; format: functional, Hepacivirus hominis; design: scale not given: the % may be the effect or the level left
# In short: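 Primary screen at 10 μM. Huh7.5.1 cells were pretreated 2 h, then infected with GFP-HCV (MOI 1). GFP intensity was checked by fluorescence microscopy at 48 h. Hits needed over 50% fluorescence decay before dose-response retesting.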
# Hepatitis C virus [2] = experiment: Antiviral activity against EGFP-fused HCV JFH-1 harboring K78E/E2-G451R/NS3-M260K/NS5A-T462I mutant infected in human Huh7.5.1 cells assessed as reduction in viral RNA level after 2 days by qRT-PCR analysis; format: functional, organism-based, Hepacivirus hominis; conditions: JFH-1, Huh-7.5.1, 48 h
# In short: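 Huh7.5.1 cells at 1×10^4/well, grown overnight at 37 °C. HCVcc was mixed with serially diluted compound (top 30 or 6 μM), given alone or with the named drug, and added to the cells. Viral RNA was read by qRT-PCR after 2 days. EC50 is the concentration giving 50% RNA reduction.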
# [3] = Cytotoxicity against human Huh7.5.1 cells assessed as decrease in cell viability after 48 hrs by WST1 assay; format: cell-based
# In short: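 Cells seeded at 1 × 10^4 per well and cultured overnight at 37 °C, then incubated 48 h with serially diluted compounds. Viability read with WST-1 reagent as absorbance at OD450/OD630.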
# [4] = Selectivity index, ratio of CC50 for human Huh7.5.1 cells to EC50 for EGFP-fused HCV JFH-1 harboring K78E/E2-G451R/NS3-M260K/NS5A-T462I mutant infected in human Huh7.5.1 cells; format: toxicity, cell-based; conditions: read-out: Ratio CC50/EC50
# [5] = Inhibition of C-terminal 6-His tagged recombinant human DHODH N-terminal domain delta29 mutant expressed in Escherichia coli BL21(DE3) using dihydroorotate as substrate measured every 30 secs for 6 mins by DCIP dye based assay
# In short: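 Enzyme purified by HisTrap then size exclusion. Reaction started with 500 μM dihydroorotate. DCIP decrease read at 600 nm. Inhibition = (1 − Vi/V0) × 100. IC50 from 8–9 concentrations in triplicate by sigmoidal fit.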
SMILES,Activity (Hepatitis C virus [1]) [%],EC50 (Hepatitis C virus [2]) [nM],CC50 at 48 h [3] [nM],selectivity ratio [4],IC50 [5] [nM]
Cc1c(-c2ccc(OCCCN3CCOCC3)cc2)[nH]c2cccc(F)c2c1=O,>50,28100,> 100000,> 4,
Cc1c(-c2ccc(Cc3ccc(N4CCOCC4)cc3)cc2)[nH]c2cccc(F)c2c1=O,>50,3650,> 10000,> 3,
Cc1c(-c2ccc(Oc3ccc(N4CCCC4)cc3)c(F)c2)[nH]c2cccc(F)c2c1=O,>50,35,> 10000,> 285,
Cc1c(-c2ccc(OCCN3CCCCC3)cc2)[nH]c2cccc(F)c2c1=O,>50,16600,> 100000,> 6,
CN=S(=O)(c1ccc(Cc2ccc(-c3[nH]c4cccc(F)c4c(=O)c3C)cc2)cc1)C(F)(F)F (stereo not drawn),>50,5390,> 10000,> 2,
Cc1c(-c2ccc(Cc3ccc(SC(F)(F)F)cc3)cc2)[nH]c2ccc(F)cc2c1=O,>50,2480,> 10000,> 4,
COc1ccc(Cc2ccc(-c3[nH]c4cccc(F)c4c(=O)c3C)cc2)cc1,>50,2170,> 10000,> 5,
CCN(C)c1ccc(Oc2ccc(-c3[nH]c4cccc(F)c4c(=O)c3C)cc2F)cc1,>50,240,> 10000,> 42,
Cc1c(-c2ccc(Cc3ccc(S(F)(F)(F)(F)F)cc3)cc2)[nH]c2cccc(F)c2c1=O,>50,730,> 5000,> 7,
Cc1c(-c2ccc(Cc3ccc(SC(F)(F)F)cc3)cc2)[nH]c2cccc(F)c2c1=O,>50,360 to 1560,> 10000,> 27,
Cc1c(-c2ccc(Cc3ccc(SC(F)(F)F)cc3)cc2)[nH]c2cc(F)ccc2c1=O,>50,970,> 5000,> 5,
Cc1c(-c2ccc(-c3ccc(SC(F)(F)F)cc3)cc2)[nH]c2cccc(F)c2c1=O,>50,2330,> 10000,> 4,
Cc1c(-c2ccc(Cc3ccc(OC(F)(F)F)cc3)cc2)[nH]c2cccc(F)c2c1=O,>50,360 to 1560,> 10000,> 6,
Cc1c(-c2ccc(Cc3ccc(OC(F)F)cc3)cc2)[nH]c2cccc(F)c2c1=O,>50,1010,> 5000,> 5,
Cc1c(-c2ccc(Cc3ccc([S+]([O-])C(F)(F)F)cc3)cc2)[nH]c2cccc(F)c2c1=O (stereo not drawn),>50,760,> 5000,> 7,
Cc1c(-c2ccc(Oc3ccc(SC(F)(F)F)cc3)c(F)c2)[nH]c2cccc(F)c2c1=O,>50,360,> 10000,> 27,
Cc1c(-c2ccc(COc3ccc(SC(F)(F)F)cc3)cc2)[nH]c2cccc(F)c2c1=O,>50,1590,> 10000,> 6,
Cc1c(-c2ccc(Cc3ccc(N4CCCCC4)cc3)cc2)[nH]c2cccc(F)c2c1=O,>50,1920,> 10000,> 5,

SMILES,Activity (Hepatitis C virus [1]) [%],EC50 (Hepatitis C virus [2]) [nM],CC50 at 48 h [3] [nM],selectivity ratio [4],IC50 [5] [nM]
C#CCCC1(CCN(CC)c2ccc(Oc3ccc(-c4nc5cccc(F)c5c(OC)c4C)cc3F)cc2)N=N1,>50,> 5000,,,1030
Cc1c(-c2ccc(Cc3ccc(OCC(F)(F)F)cc3)cc2)[nH]c2cccc(F)c2c1=O,>50,840,> 5000,> 6,
Cc1c(-c2ccc(Cc3ccc(C(C)(O)C(F)(F)F)cc3)cc2)[nH]c2cccc(F)c2c1=O (stereo not drawn),>50,110,> 2500,> 23,
Cc1c(-c2ccc(Cc3ccc(S(=O)(=O)C(F)(F)F)cc3)cc2)[nH]c2cccc(F)c2c1=O,>50,1760,> 2500,> 2,
Cc1c(-c2ccc(Oc3ccc(N(C)C)cc3)c(F)c2)[nH]c2cccc(F)c2c1=O,>50,1050,> 10000,> 10,
Cc1c(-c2ccc(Oc3ccc(N4CCNCC4)cc3)c(F)c2)[nH]c2cccc(F)c2c1=O,>50,2570,> 10000,> 4,
Cc1c(-c2ccc(CNC(=O)c3ccc(SC(F)(F)F)cc3)cc2)[nH]c2cccc(F)c2c1=O,>50,11000,> 50000,> 5,
Cc1c(-c2ccc(Cc3ccc(C(C)(C)C)cc3)cc2)[nH]c2cccc(F)c2c1=O,>50,290,> 5000,> 17,
Cc1c(-c2ccc(Cc3ccc(S(=N)(=O)C(F)(F)F)cc3)cc2)[nH]c2cccc(F)c2c1=O (stereo not drawn),>50,1420,> 10000,> 7,
CCN(CC)CCOc1ccc(-c2[nH]c3cccc(F)c3c(=O)c2C)cc1,>50,25600,> 100000,> 4,
CCCN(CC)c1ccc(Oc2ccc(-c3[nH]c4cccc(F)c4c(=O)c3C)cc2F)cc1,>50,66,> 10000,> 151,
Cc1c(-c2ccc(Cc3ccc(C(O)C(F)(F)F)cc3)cc2)[nH]c2cccc(F)c2c1=O (stereo not drawn),>50,3490,> 10000,> 3,
Cc1c(-c2ccc(Cc3ccc(SC(F)(F)F)cc3)cc2)[nH]c2c(F)cccc2c1=O,>50,1850,> 5000,> 3,
Cc1c(-c2ccc(Cc3ccc(Cl)cc3)cc2)[nH]c2cccc(F)c2c1=O,>50,4400,> 10000,> 2,
Cc1c(-c2ccc(Oc3ccc(N4CCCCC4)cc3)c(F)c2)[nH]c2cccc(F)c2c1=O,>50,100,> 10000,> 100,
CCNc1ccc(Oc2ccc(-c3[nH]c4cccc(F)c4c(=O)c3C)cc2F)cc1,>50,170,> 10000,> 58,
C#CCCC1(CCN(CC)c2ccc(Oc3ccc(-c4[nH]c5cccc(F)c5c(=O)c4C)cc3F)cc2)N=N1,>50,8,,,250
